Compound activity from PubChem BioAssay.
Most compounds without a hit are left out; they make up all but 2.5% or so of the library.
UCH37 DUB inh: blocks the human deubiquitinase UCH37 | inhibition, % (no concentration beside the values) | purified proteasome/UCH37, Ub-AMC cleavage fluorescence | Q9Y5K5 | AID 588478 | hit rate 0.33% among 330,000;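 active = mean inhibition over replicate wells above about 20%, limit read from the data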
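assay system = human UCH37 enzyme supplied as purified proteasome complex | amount = proteasome at 0.15 nM in the dispensed enzyme solution | schedule = 30 min compound-proteasome preincubation then 25 min substrate reaction, room temperature | measured by = fluorescence, ex 355 nm, em 460 nm | benchmarks = no-proteasome wells (full inhibition) and compound-free wells (no inhibition)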
MEKK3 PB1 HTS: modulators (inhibitors or enhancers) of MEK5 binding to human MEKK3 PB1 domain; Q99759; bead-based flow cytometry, Alexa488-MEK5 binding to MEKK3; actives lie on both sides; 0 = blocked by unlabeled MEK5, 100 = vehicle; binding response (% of control), % at 10 µM; hit rate 1.4% among 290,000; AID 1529;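 active = binding response more than 3 SD above or below the average of its plate-row segment, actives on both sides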;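 note: Alexa488 bead fluorescence after subtracting the streptavidin-only scavenger bead signal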
MEKK2mut PB1 HTS: signal of MEK5 binding to mutant human MEKK2 PB1 domain; percent response, % at 10 µM; hit rate 0.35% among 290,000; AID 1530; bead flow cytometry, Alexa488-MEK5 binding to MEKK2 mutant; in the data active = percent response above about 24%, passing the limit was not always enough
MEKK2 WT-MEK5: raises or lowers MEK5 binding to wildtype human MEKK2 PB1 domain. bead flow cytometry, Alexa488-MEK5 binding to MEKK2 WT; actives lie on both sides. binding response (% of control), % at 10 µM. hit rate 1.1% among 290,000. AID 1531; in the data active = binding response below about 67% or above about 130%
T cell HTS: T cell immune modulation candidate; response (vesicle binding), % at 7 µM; AID 2052; hit rate 0.068% among 330,000; 2C CD8+ T cell-vesicle binding, flow cytometry; hits give low values;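 active = response, share of CD8 T cells binding vesicles, and their 90th percentile fluorescence all below set limits, cut at about 80% in these data, passing the limit was not always enough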;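 note: values below 100% mean blocked vesicle binding to the CD8+ T cells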
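System: murine 2C transgenic CD8+ T lymphocytes; also added: QL9-loaded Drosophila micro-vesicles; times: binding 1.5 h at 37 °C; measured by: flow cytometry, PE anti-B7-1 (FL2) versus Alexa647 anti-CD8 (FL8), PFA-fixed; control set: Peptide-free naked vesicles (low) and QL9 vesicles with 0.7% DMSO vehicle (high)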
Rce1 inhib: blocks yeast Ras-converting enzyme; AID 2563; Q03530; yeast membranes, quenched prenylated peptide cleavage fluorescence; calls only; hit rate 0.27% among 290,000;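 active = fall in fluorescence gain of 50% or more versus controls, with final raw signal at or below 3038400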
Target sequence (Q03530 whole entry, looked up): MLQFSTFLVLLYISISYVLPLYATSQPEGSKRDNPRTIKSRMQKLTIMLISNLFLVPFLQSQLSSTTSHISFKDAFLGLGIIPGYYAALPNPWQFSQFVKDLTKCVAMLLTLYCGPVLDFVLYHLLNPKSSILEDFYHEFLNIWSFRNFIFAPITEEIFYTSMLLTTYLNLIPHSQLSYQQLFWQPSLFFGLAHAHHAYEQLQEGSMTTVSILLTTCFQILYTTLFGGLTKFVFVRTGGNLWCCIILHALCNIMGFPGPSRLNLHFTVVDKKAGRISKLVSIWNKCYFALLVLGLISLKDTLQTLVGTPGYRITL
MEKK2wt confirm: raises or lowers MEK5 binding to wildtype human MEKK2, retest; shares compounds with MEKK3 PB1 HTS; bead flow cytometry, Alexa488-MEK5 binding to MEKK2 WT; actives lie on both sides; binding response (% of control), % at 10 µM; hit rate 2.4% among 5,900; in the data active = binding response below about 16% or above about 210%; inactive = in between
MEKK2mut confirm: signal of MEK5 binding to mutant human MEKK2, retest; shares compounds with MEKK3 PB1 HTS; percent response, % at 10 µM; hit rate 2% among 5,900; bead flow cytometry, Alexa488-MEK5 binding to MEKK2 mutant; in the data active = percent response mostly above about 71%, no sharp cut-off; inactive = mostly below about 38%;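 note: higher means compound restores mutant binding toward wildtype level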
MEKK3 confirm: MEKK3-MEK5 PB1 inhibition, single concentration confirmation; shares compounds with MEKK3 PB1 HTS; bead flow cytometry, Alexa488-MEK5 binding to MEKK3; hits give low values; binding response (% of control), % at 10 µM; hit rate 1.8% among 5,900; AID 1894;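 active = binding response below 72% of control, or above a set upper limit, though filed actives all read lower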;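 note: lower values mean stronger disruption of MEK5 binding to MEKK3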
Numbers stand for hits; – = inactive; · = no result given; [ ] = remark or other dose.

SMILES	UCH37 DUB inh	MEKK3 PB1 HTS	MEKK2mut PB1 HTS	MEKK2 WT-MEK5	T cell HTS	Rce1 inhib	MEKK2wt confirm	MEKK2mut confirm	MEKK3 confirm
O=C(C1=C[C@@H](c2coc3ccccc3c2=O)C[C@@H](OCc2ccc(CO)cc2)O1)N1CCOCC1	–	82[inhibitor]	–	–	·	–	–	–	–
COc1cccc2c(NN=Cc3ccc(O)c(O)c3)cc(C)nc12	–	·	·	·	·	·	·	·	·
Cc1cccc(C=Nc2sc3c(c2C(=O)OC(C)(C)C)CCN(C)C3)c1O	–	·	·	·	·	·	·	·	·
COC(=O)c1ccc(CN(c2ccccn2)S(=O)(=O)c2ccccc2)cc1	–	132.0	–	–	–	·	–	–	–
COc1cccc(C=NNC(=O)c2ccc3nc[nH]c3c2)c1O	–	·	·	·	·	·	·	·	·
CNC(=S)NN=Cc1ccc(N2CCOCC2)s1	–	·	·	·	·	·	·	·	·
CN1CCN(c2ccccc2NC(=O)c2ccc(-c3ccc(Cl)cc3Cl)o2)CC1	–	–	–	156	–	–	–	–	–
CCc1cccc2c(C(=O)COC(=O)c3cccc(S(=O)(=O)N(C)C4CCCCC4)c3)c[nH]c12	–	132.0	–	–	–	–	–	–	–
CCNc1nc(NCC)nc(N(C)N=Cc2ccco2)n1	–	·	·	·	·	·	·	·	·
CC(C)(C)C(=O)Nc1ccc(NC(=O)C(C)(C)C)cc1	–	48[inhibitor]	–	–	–	–	–	–	–
C=CCc1ccc(OCC(O)CN2CCCCC2C)c(OC)c1 (stereo not given)	–	–	42	136	–	–	–	–	–
Cc1nn(C)c(C)c1NC(=O)CSc1nc(Cc2ccccc2)nc2c1cnn2-c1ccccc1	–	74[inhibitor]	–	–	–	·	–	–	–
CCCCCOc1ccc(C(C)=NNC2=NCCN2)cc1	–	·	·	·	·	·	·	·	·
C=CCSC(N)=NN=Cc1cc(Br)cc([N+](=O)[O-])c1O	–	·	·	·	·	·	·	·	·
CCCC(=NNC(=O)CNC(=O)/C=C/c1ccco1)c1ccccc1	–	·	·	·	·	·	·	·	·
O=C(O)/C=C/C(=O)Nc1cccc2cccnc12	–	–	–	–	–	–	·	·	·
Cc1cc(OCC(=O)NC2CCCCC2)ccc1Cl	–	147.0	–	–	–	–	–	–	–
CS(=O)(=O)N(CC(=O)Nc1ccccc1C(=O)N1CCOCC1)c1ccc(Cl)cc1	–	44[inhibitor]	–	43[inhibitor]	–	–	–	–	–
O=C(NN=Cc1ccc(O)cc1O)c1ccncc1	–	·	·	·	·	·	·	·	·
